Reference: ChEMBL document CHEMBL4765368, “Structure guided design and synthesis of furyl thiazolidinedione derivatives as inhibitors of GLUT 1 and GLUT 4, and evaluation of their anti-leukemic potential” (Eur J Med Chem, 2020)
The source made the active and inactive calls. The rule behind the calls is not given here.

How the values were obtained:
[1] = target: T1, Solute carrier family 2, facilitated glucose transporter member 5 (Homo sapiens) (UniProt P22732); assay: Inhibition of transport activity of human GLUT5 expressed in hexose transporter deficient VW4000 yeast cells assessed as reduction in transporter-mediated [14C]-fructose uptake into cells at 100 uM measured after 10 mins by scintillation counting method; format: cell-based
T1 sequence (whole entry): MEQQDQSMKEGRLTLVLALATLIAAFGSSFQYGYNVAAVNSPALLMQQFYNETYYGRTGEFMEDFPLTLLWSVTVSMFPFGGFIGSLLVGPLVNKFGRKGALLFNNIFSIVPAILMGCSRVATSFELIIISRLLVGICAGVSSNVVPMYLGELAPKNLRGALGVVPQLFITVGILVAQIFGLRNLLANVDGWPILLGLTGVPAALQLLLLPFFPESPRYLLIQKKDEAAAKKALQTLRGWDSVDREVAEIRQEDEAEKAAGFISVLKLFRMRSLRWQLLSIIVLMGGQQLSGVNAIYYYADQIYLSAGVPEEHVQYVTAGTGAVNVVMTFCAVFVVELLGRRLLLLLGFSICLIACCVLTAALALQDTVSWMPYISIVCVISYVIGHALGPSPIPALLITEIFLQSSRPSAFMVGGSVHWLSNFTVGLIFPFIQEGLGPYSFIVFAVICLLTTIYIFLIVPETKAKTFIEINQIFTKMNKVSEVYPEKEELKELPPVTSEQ
Outline: (§1)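 The hxt0 yeast strain expressing one human GLUT was grown at 30 °C and resuspended in PBS pH 7.4 at OD600 ~10. Uptake was started with 14C-glucose at 5 mM final (GLUT1, GLUT4) or 14C-fructose at 10 mM final (GLUT5). It was quenched after 10 min with ice-cold 0.1 M KPi/0.1 M LiCl pH 5.5, filtered and counted by scintillation. Compound at 100 μM with 1% DMSO; DMSO control and phloretin 200 μM (GLUT1/4) or MSNBA 100 μM (GLUT5) as references. Triplicates.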

[2] = target: T2, Histone deacetylase 8 (Homo sapiens) (UniProt Q9BY41); assay: (§2) Inhibition of recombinant human His6/SUMO-tagged HDAC8 expressed in Escherichia coli (BL21) DE3 pLysS assessed as residual activity at 50 uM using Boc-Lys(trifluoroacetyl)-AMC as substrate preincubated for 60 mins followed by substrate addition and measured after 60 mins by fluorescence assay relative to control; details: time 120.0 min
T2 sequence (whole entry): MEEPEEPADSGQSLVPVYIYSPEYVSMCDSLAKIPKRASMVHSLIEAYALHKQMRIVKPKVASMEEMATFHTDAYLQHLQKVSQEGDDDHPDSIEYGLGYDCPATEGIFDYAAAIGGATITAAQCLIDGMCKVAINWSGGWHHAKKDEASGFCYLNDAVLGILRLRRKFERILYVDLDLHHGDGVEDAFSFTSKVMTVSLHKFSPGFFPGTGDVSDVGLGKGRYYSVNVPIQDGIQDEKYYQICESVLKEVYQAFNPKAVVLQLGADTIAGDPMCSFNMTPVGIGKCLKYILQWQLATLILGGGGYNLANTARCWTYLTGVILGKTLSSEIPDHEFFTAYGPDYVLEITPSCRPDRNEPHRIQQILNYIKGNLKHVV
Outline: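 20 μM Boc-Lys(trifluoroacetyl)-AMC was then added for 60 min at 30 °C, the reaction stopped with 1.7 μM SATFMK and developed with 0.4 mg/ml trypsin, and AMC fluorescence read at Ex 350/Em 450 nm. Triplicates; percent relative activity.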

[3] = target: Histone deacetylase 4 (Homo sapiens) (UniProt P56524); assay: as §2, with “N-terminal GST-tagged HDAC4 (627 to end residues)” for “His6/SUMO-tagged HDAC8”, “baculovirus infected Sf9 insect cells” for “Escherichia coli (BL21) DE3 pLysS”; details: time 120.0 min
Histone deacetylase 4 (Homo sapiens), sequence (P56524 whole entry): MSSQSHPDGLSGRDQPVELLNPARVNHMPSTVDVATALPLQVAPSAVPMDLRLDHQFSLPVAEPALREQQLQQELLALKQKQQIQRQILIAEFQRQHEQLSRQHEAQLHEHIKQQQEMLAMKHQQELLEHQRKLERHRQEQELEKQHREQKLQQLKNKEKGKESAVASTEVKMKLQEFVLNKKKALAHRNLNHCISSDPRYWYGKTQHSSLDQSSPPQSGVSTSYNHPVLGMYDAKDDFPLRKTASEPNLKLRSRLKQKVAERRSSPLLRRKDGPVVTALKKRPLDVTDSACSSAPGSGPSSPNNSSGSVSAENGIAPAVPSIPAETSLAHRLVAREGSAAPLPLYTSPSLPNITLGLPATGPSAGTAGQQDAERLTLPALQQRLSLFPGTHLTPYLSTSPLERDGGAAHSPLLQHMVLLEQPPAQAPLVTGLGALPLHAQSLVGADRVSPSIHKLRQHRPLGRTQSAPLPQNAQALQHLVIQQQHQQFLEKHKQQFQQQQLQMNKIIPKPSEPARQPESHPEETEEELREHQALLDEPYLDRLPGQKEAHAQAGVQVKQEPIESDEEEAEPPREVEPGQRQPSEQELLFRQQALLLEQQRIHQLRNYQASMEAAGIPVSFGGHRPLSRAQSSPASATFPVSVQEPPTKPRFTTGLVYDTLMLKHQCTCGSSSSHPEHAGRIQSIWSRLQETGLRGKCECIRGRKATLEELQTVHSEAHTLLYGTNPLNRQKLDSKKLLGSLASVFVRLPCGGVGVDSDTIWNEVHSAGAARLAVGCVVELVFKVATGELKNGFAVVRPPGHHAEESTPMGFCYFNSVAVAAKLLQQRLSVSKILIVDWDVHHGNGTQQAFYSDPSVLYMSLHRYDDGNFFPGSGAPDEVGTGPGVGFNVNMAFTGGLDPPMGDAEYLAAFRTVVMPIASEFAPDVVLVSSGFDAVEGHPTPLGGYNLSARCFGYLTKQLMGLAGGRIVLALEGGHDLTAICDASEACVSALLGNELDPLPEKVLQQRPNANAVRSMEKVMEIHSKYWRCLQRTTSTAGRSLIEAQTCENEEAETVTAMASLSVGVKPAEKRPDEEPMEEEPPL

CCRF-CEM = assay: Cytotoxicity against human CCRF-CEM cells assessed as reduction in cell viability measured after 48 hrs by Hoechst 33342/propidium iodide staining based imaging analysis; format: functional
Outline: (§3)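 Cells were seeded at 10,000 per well (HS-27 at 3,000) in 10% FBS RPMI (leukemic lines) or DMEM (MDA-MB-231, HS-27). Compound in DMSO (1% v/v final) at 0.5–100 µM for 48 h. Hoechst 33342 and PI were added 2 h before automated imaging; dead cells were co-stained. Quadruplicates. CC50 was taken by linear interpolation between the two concentrations nearest 50% death.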

K562 = assay: Cytotoxicity against human K562 cells assessed as reduction in cell viability measured after 48 hrs by Hoechst 33342/propidium iodide staining based imaging analysis; format: functional; outline: as §3
KCL-22 = assay: Cytotoxicity against human KCL-22 cells assessed as reduction in cell viability measured after 48 hrs by Hoechst 33342/propidium iodide staining based imaging analysis; format: functional; outline: as §3
Histone deacetylase 8 = target: T3, Histone deacetylase 8 (Homo sapiens, UniProt Q9BY41); assay: Inhibition of recombinant human His6/SUMO-tagged HDAC8 expressed in Escherichia coli (BL21) DE3 pLysS using Boc-Lys(trifluoroacetyl)-AMC as substrate preincubated for 60 mins followed by substrate addition and measured after 60 mins by fluorescence assay
T3 sequence (Q9BY41 whole entry): T2 sequence (whole entry)

[4] = target: T4, Solute carrier family 2, facilitated glucose transporter member 1 (Homo sapiens) (UniProt P11166); assay: Inhibition of transport activity of human GLUT1 expressed in hexose transporter deficient VW4000fgy1 yeast cells assessed as reduction in transporter-mediated [14C]-hexose uptake into cells at 100 uM measured after 10 mins by scintillation counting method relative to control; format: cell-based; outline: as §1
T4 sequence (whole entry): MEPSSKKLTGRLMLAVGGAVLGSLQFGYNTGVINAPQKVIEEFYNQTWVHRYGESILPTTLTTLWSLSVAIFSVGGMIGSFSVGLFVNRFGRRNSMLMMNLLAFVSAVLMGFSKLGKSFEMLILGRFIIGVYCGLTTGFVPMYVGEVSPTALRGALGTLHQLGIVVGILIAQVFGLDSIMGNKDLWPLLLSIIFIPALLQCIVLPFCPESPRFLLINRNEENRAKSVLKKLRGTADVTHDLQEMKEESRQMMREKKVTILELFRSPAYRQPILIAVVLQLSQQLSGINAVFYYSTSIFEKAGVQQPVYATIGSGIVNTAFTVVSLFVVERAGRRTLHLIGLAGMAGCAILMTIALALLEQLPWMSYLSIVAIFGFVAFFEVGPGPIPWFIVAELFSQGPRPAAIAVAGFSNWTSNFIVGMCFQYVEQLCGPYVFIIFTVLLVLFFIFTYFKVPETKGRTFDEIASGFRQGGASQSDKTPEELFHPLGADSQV

[5] = target: T5, Solute carrier family 2, facilitated glucose transporter member 4 (Homo sapiens) (UniProt P14672); assay: Inhibition of transport activity of human GLUT4 expressed in hexose transporter deficient […] erg4 yeast cells assessed as reduction in transporter-mediated [14C]-hexose uptake into cells at 100 uM measured after 10 mins by scintillation counting method relative to control; format: cell-based; outline: as §1
T5 sequence (whole entry): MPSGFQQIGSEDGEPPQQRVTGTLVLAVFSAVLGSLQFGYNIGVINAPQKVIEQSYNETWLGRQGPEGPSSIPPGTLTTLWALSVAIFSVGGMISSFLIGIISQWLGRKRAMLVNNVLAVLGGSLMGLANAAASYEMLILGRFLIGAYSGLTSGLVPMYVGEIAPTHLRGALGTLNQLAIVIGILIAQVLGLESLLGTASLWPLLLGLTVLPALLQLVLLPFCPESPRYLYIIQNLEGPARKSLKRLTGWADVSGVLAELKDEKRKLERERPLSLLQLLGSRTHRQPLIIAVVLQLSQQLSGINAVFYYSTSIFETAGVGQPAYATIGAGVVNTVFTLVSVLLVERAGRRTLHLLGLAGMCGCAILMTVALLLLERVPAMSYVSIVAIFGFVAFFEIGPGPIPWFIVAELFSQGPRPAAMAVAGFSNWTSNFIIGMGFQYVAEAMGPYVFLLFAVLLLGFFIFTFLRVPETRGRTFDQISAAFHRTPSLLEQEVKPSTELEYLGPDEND

[6] = target: T6, Solute carrier family 2, facilitated glucose transporter member 1 (Homo sapiens, UniProt P11166); assay: Inhibition of transport activity of human GLUT1 expressed in hexose transporter deficient VW4000fgy1 yeast cells assessed as reduction in transporter-mediated [14C]-hexose uptake into cells measured after 10 mins by scintillation counting method; format: cell-based
T6 sequence (P11166 whole entry): T4 sequence (whole entry)
Outline: (§4)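 GLUT1 (VW4000fgy1) or GLUT4 (VW4000fgy1erg4) hxt0 yeast were grown on maltose and then glucose and resuspended in PBS pH 7.4 at OD600 ~10. Compound was used at 0.1–100 μM, final 1% DMSO. Uptake of 5 mM 14C-glucose over 10 min was stopped with ice-cold quench buffer, filtered and counted by scintillation. IC50 was taken from dose-response curves of three independent measurements.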

[7] = target: T7, Solute carrier family 2, facilitated glucose transporter member 4 (Homo sapiens, UniProt P14672); assay: Inhibition of transport activity of human GLUT4 expressed in hexose transporter deficient W4000fgy1 erg4 yeast cells assessed as reduction in transporter-mediated [14C]-hexose uptake into cells measured after 10 mins by scintillation counting method; format: cell-based; outline: as §4
T7 sequence (P14672 whole entry): T5 sequence (whole entry)

Structure (SMILES) | inhibition [1] | Activity [2] [%] | Activity [3] [%] | IC50 (Histone deacetylase 8) [µM] | inhibition [4] [%] | inhibition [5] [%] | IC50 [6] [µM] | IC50 [7] [µM] | CC50 (CCRF-CEM) [µM] | CC50 (K562) [µM] | CC50 (KCL-22) [µM]
Cc1cc(NC(=O)CN2C(=O)S/C(=C/c3ccco3)C2=O)no1 | inactive | > 50 | > 50 |  |  |  |  |  | > 100 | 98.6 | > 100
O=C(CN1C(=O)S/C(=C/c2ccco2)C1=O)Nc1ccccc1 | inactive | > 50 | > 50 |  |  |  |  |  |  |  | 
Cc1c(NC(=O)CN2C(=O)S/C(=C/c3ccco3)C2=O)c(=O)n(-c2ccccc2)n1C | inactive | > 50 | > 50 |  |  |  |  |  |  |  | 
O=C(CN1C(=O)S/C(=C/c2ccco2)C1=O)Nc1ccccn1 | inactive | > 50 | > 50 |  |  |  |  |  |  |  | 
O=C(CN1C(=O)S/C(=C/c2ccco2)C1=O)Nc1ccc(Oc2ccccc2)cc1 | inactive | > 50 | > 50 |  |  |  |  |  |  |  | 
O=C(CN1C(=O)S/C(=C/c2ccco2)C1=O)Nc1c(F)cc(Br)cc1F | inactive | > 50 | > 50 |  |  |  |  |  |  |  | 
O=C(CN1C(=O)S/C(=C/c2ccco2)C1=O)Nc1ccc([N+](=O)[O-])cc1 | inactive | 17 | > 50 | 13 |  |  |  |  |  |  | 
Cc1ccc(NC(=O)CN2C(=O)S/C(=C/c3ccco3)C2=O)cc1 | inactive | > 50 | > 50 |  |  |  |  |  | 102 | > 100 | > 100
Cc1cccc2sc(NC(=O)CN3C(=O)S/C(=C/c4ccco4)C3=O)nc12 | inactive | > 50 | > 50 |  | > 50 | > 50 | 72 | 123 | 96.8 | 97.1 | 97
O=C(CN1C(=O)S/C(=C/c2ccco2)C1=O)Nc1nccs1 | inactive | > 50 | > 50 |  |  |  |  |  |  |  | 
O=C(CN1C(=O)S/C(=C/c2ccco2)C1=O)Nc1ccc(Br)cc1 | inactive | > 50 | > 50 |  |  |  |  |  | 81 | 94 | 98.2
COc1ccc(NC(=O)CN2C(=O)S/C(=C/c3ccco3)C2=O)cc1 | inactive | > 50 | > 50 |  |  |  |  |  |  |  | 

Now from value to compound, other results behind:

inhibition [1] | Activity [2] [%] | Activity [3] [%] | IC50 (Histone deacetylase 8) [µM] | inhibition [4] [%] | inhibition [5] [%] | IC50 [6] [µM] | IC50 [7] [µM] | Structure (SMILES) | CC50 (CCRF-CEM) [µM] | CC50 (K562) [µM] | CC50 (KCL-22) [µM]
inactive | > 50 | > 50 |  |  |  |  |  | O=C(CN1C(=O)S/C(=C/c2ccco2)C1=O)Nc1cccc(F)c1 |  |  | 
inactive | > 50 | > 50 |  |  |  |  |  | O=C(CN1C(=O)S/C(=C/c2ccco2)C1=O)Nc1ccc(F)cc1 |  |  | 
inactive | > 50 | > 50 |  |  |  |  |  | O=C(CN1C(=O)S/C(=C/c2ccco2)C1=O)Nc1ccccc1F |  |  | 
inactive | > 50 | > 50 |  |  |  |  |  | O=C(CN1C(=O)S/C(=C/c2ccco2)C1=O)Nc1ccc(F)cc1F |  |  | 
inactive | > 50 | > 50 |  |  |  |  |  | O=C(CN1C(=O)S/C(=C/c2ccco2)C1=O)Nc1ccc(Br)cc1F |  |  | 
inactive | > 50 | > 50 |  |  |  |  |  | O=C(CN1C(=O)S/C(=C/c2ccco2)C1=O)Nc1cc(C(F)(F)F)ccc1Cl |  |  | 
inactive | > 50 | > 50 |  |  |  |  |  | O=C(CN1C(=O)S/C(=C/c2ccco2)C1=O)Nc1cccc(C(F)(F)F)c1 |  |  | 
inactive | > 50 | > 50 |  |  |  |  |  | Cc1ccc(NC(=O)CN2C(=O)S/C(=C/c3ccco3)C2=O)cc1Cl |  |  | 
 | > 50 | > 50 |  |  |  |  |  | O=C(CN1C(=O)S/C(=C/c2ccco2)C1=O)Nc1ccc(Br)c(Br)c1 |  |  | 
inactive | > 50 | > 50 |  |  |  |  |  | O=C(CN1C(=O)S/C(=C/c2ccco2)C1=O)Nc1ccc(Cl)cc1C(F)(F)F | 79.9 | > 100 | > 100
